According to ChEMBL document CHEMBL4190404, “Synthesis and characterization of amino acid substituted sunitinib analogues for the treatment of AML” (Bioorg Med Chem Lett, 2018):
Values after ≈ are worked out from the molar mass of the structure shown.

Assays:
[1] = test system: Receptor-type tyrosine-protein kinase FLT3 (Homo sapiens), P36888 [UNDEFINED MUTATION]; assay: Inhibition of FLT3 ITD mutant (unknown origin) using TAMRA-Src- tide as substrate at 12.5 uM after 1 hr by fluorescence polarization assay relative to control
Receptor-type tyrosine-protein kinase FLT3 (Homo sapiens), P36888 [UNDEFINED MUTATION], sequence (P36888 whole entry, looked up, change not shown): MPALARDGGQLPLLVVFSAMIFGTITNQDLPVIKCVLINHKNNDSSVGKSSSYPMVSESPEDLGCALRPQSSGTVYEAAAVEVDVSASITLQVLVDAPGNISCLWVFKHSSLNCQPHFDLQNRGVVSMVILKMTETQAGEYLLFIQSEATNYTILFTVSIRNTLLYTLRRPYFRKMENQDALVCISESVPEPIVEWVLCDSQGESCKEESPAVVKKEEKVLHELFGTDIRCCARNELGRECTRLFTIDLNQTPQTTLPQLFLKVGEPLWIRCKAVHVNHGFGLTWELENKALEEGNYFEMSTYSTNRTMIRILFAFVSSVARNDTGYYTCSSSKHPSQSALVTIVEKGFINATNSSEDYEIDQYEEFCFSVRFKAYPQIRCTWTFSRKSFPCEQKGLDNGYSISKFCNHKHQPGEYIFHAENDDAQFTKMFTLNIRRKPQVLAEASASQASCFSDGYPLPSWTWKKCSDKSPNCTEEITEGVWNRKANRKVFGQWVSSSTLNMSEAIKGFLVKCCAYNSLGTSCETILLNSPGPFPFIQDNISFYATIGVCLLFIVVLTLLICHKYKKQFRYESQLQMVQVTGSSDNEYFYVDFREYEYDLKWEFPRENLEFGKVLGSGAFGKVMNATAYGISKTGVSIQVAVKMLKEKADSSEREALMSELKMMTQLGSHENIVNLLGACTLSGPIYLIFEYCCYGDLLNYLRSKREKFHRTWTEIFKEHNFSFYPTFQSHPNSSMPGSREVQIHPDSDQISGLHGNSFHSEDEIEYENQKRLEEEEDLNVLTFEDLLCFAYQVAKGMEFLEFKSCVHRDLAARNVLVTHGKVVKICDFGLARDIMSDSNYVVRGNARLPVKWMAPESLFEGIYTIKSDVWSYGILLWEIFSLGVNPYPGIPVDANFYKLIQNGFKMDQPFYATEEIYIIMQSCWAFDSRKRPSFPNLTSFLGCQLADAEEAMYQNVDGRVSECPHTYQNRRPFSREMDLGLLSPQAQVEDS
Summary of the method: (§1)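 FLT3-ITD kinase inhibition by fluorescence polarization IMAP assay; each compound tested at 12.5 and 1.25 μM; percent inhibition, average of two parallel measurements.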

[2] = Lipophilicity, chromatographic hydrophobicity index of the compound at pH 1.2 by HPLC method; assay type: physicochemical; settings: buffer
Summary of the method: (§2)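 RP-HPLC with buffer/acetonitrile gradient elution; CHI profile at starting pH 10.5, 7.4, 5.5 and 1.2; values given as average of the compound group.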

[3] = buffer, pH 10.5
[4] = test system: Receptor-type tyrosine-protein kinase FLT3 (Homo sapiens), P36888 [UNDEFINED MUTATION]; assay: Inhibition of FLT3 ITD mutant (unknown origin) using TAMRA-Src- tide as substrate at 1.25 uM after 1 hr by fluorescence polarization assay relative to control; summary of the method: as §1
[5] = Lipophilicity, chromatographic hydrophobicity index of the compound at pH 5.5 by HPLC method; assay type: physicochemical; settings: buffer; summary of the method: as §2
[6] = test system: MV4-11; assay: Antiproliferative activity against human MV4-11 cells after 72 hrs by Celltiter-Glo luminescent cell viability assay; assay type: functional, cell-based; settings: MV4-11, 72 h
Summary of the method: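 MV4-11 leukaemia cells, 72 h proliferation assay, luminescence read-out; IC50 determined from concentration–response.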

[7] = Aqueous solubility in pH 5.5 phosphate buffer at 120 uM after 24 hrs by HPLC method; assay type: physicochemical; settings: phosphate buffer, pH 5.5
[8] = Lipophilicity, chromatographic hydrophobicity index of the compound at pH 7.4 by HPLC method; assay type: physicochemical; settings: buffer; summary of the method: as §2
[9] = Aqueous solubility in pH 7.4 phosphate buffer at 120 uM after 24 hrs by HPLC method; assay type: physicochemical
[10] = Dissociation constant, pKa of the compound at 25 to 50 uM by UV spectroscopy; assay type: physicochemical
Summary of the method: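 Carboxyl pKa by automated UV/pH titration with MeOH as co-solvent.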

Row | Compound | inhibition [1] | CHI [2] | CHI [3] | inhibition [4] | CHI [5] | IC50 [6] | solubility at 24 h, 120 µM [7] | CHI [8] | solubility at 24 h, 120 µM [9] | pKa at up to 50 µM [10]
1 | COC(=O)CC[C@H](NC(=O)c1c(C)[nH]c(/C=C2\C(=O)Nc3ccc(C(=O)OC)cc32)c1C)C(=O)OC | 92.2% | 73 | 73 | 87% | 73 | 0.08 µM | < 5 µM | 73 | < 5 µM | 
2 | COC(=O)CC[C@H](NC(=O)c1c(C)[nH]c(/C=C2\C(=O)Nc3ccc(C(=O)O)cc32)c1C)C(=O)OC | > 100% | 58 | 35 | 97.4% | 45 |  | 30 µM (≈ 14.5 µg/mL) | 38 | ≥ 120 µM | 
3 | COC(=O)CC[C@@H](NC(=O)c1ccc2c(c1)/C(=C/c1[nH]c(C)c(C(=O)O)c1C)C(=O)N2)C(=O)OC | 12.1% |  |  | 80.6% |  |  |  |  |  | 5.47
4 | CCOC(=O)c1c(C)[nH]c(/C=C2\C(=O)Nc3ccc(C(=O)N[C@@H](CCC(=O)OC)C(=O)OC)cc32)c1C | 76.7% | 84 | 84 | 30.2% | 84 |  | < 1 µM | 84 | < 1 µM | 
5 | Cc1[nH]c(/C=C2\C(=O)Nc3ccc(C(=O)O)cc32)c(C)c1C(=O)N[C@@H](Cc1ccccc1)C(=O)O | > 100% | 61 | 24 | 100% | 35 |  | 110 µM (≈ 52.1 µg/mL) | 29 | ≥ 120 µM | 
6 | COC(=O)CC[C@H](NC(=O)c1ccc2c(c1)/C(=C/c1[nH]c(C)c(C(=O)O)c1C)C(=O)N2)C(=O)OC | 28.8% | 59 | 34 | 58.7% | 54 |  | < 5 µM | 42 | 100 µM (≈ 48.3 µg/mL) | 
7 | COC(=O)CC[C@H](NC(=O)c1ccc2c(c1)/C(=C/c1[nH]c(C)c(C(=O)N[C@@H](CCC(=O)OC)C(=O)OC)c1C)C(=O)N2)C(=O)OC | 80.5% | 65 | 65 | 41.9% | 65 |  | < 5 µM | 65 | < 5 µM | 
8 | CCOC(=O)c1c(C)[nH]c(/C=C2\C(=O)Nc3ccc(C(=O)N[C@@H](Cc4ccccc4)C(=O)OC)cc32)c1C | 74.2% | 99 | 100 | 25% | 98 | 10.6 µM | < 1 µM | 98 | < 1 µM | 
9 | COC(=O)c1ccc2c(c1)/C(=C/c1[nH]c(C)c(C(=O)N[C@@H](Cc3ccccc3)C(=O)OC)c1C)C(=O)N2 | 79.3% | 89 | 89 | 45.7% | 89 | 0.5 µM | < 1 µM | 88 | < 5 µM | 
10 | CCN(CC)CCNC(=O)c1c(C)[nH]c(/C=C2\C(=O)Nc3ccc(F)cc32)c1C [SUNITINIB] | 94.8% | 51 |  | 92.3% | 55 | < 0.01 µM | ≥ 120 µM | 57 | ≥ 120 µM | 
11 | Cc1[nH]c(/C=C2\C(=O)Nc3ccc(C(=O)N[C@@H](Cc4ccccc4)C(=O)O)cc32)c(C)c1C(=O)O | > 100% | 63 | 24 | 97.4% | 41 |  | < 5 µM | 32 | ≥ 120 µM | 

Other lines, results leading:

Row | inhibition [1] | CHI [2] | CHI [3] | inhibition [4] | CHI [5] | IC50 [6] | solubility at 24 h, 120 µM [7] | CHI [8] | solubility at 24 h, 120 µM [9] | pKa at up to 50 µM [10] | Compound
12 | > 100% | 80 | 57 | 58.6% | 60 | 24.3 µM | 30 µM (≈ 19 µg/mL) | 59 | 70 µM (≈ 44.4 µg/mL) |  | COC(=O)[C@H](Cc1ccccc1)NC(=O)c1ccc2c(c1)/C(=C/c1[nH]c(C)c(C(=O)N[C@@H](Cc3ccccc3)C(=O)O)c1C)C(=O)N2
13 | 71.6% | 73 | 47 | 69% | 68 | 3.7 µM | < 1 µM | 56 | 20 µM (≈ 9.75 µg/mL) |  | COC(=O)[C@H](Cc1ccccc1)NC(=O)c1ccc2c(c1)/C(=C/c1[nH]c(C)c(C(=O)O)c1C)C(=O)N2
14 | > 100% | 70 | 36 | 98.7% | 40 |  | 110 µM (≈ 68.3 µg/mL) | 39 | ≥ 120 µM |  | Cc1[nH]c(/C=C2\C(=O)Nc3ccc(C(=O)N[C@@H](Cc4ccccc4)C(=O)O)cc32)c(C)c1C(=O)N[C@@H](Cc1ccccc1)C(=O)O
15 | > 100% | 81 | 58 | 94.8% | 60 |  | 20 µM (≈ 12.7 µg/mL) | 60 | 50 µM (≈ 31.7 µg/mL) |  | COC(=O)[C@H](Cc1ccccc1)NC(=O)c1c(C)[nH]c(/C=C2\C(=O)Nc3ccc(C(=O)N[C@@H](Cc4ccccc4)C(=O)O)cc32)c1C
16 | 91% | 78 | 77 | 57.3% | 79 | 11.9 µM | < 1 µM | 78 | < 1 µM |  | COC(=O)CC[C@H](NC(=O)c1c(C)[nH]c(/C=C2\C(=O)Nc3ccc(C(=O)N[C@@H](Cc4ccccc4)C(=O)OC)cc32)c1C)C(=O)OC
17 | > 100% | 86 | 58 | 90.9% | 61 |  | < 5 µM | 60 | 20 µM (≈ 10 µg/mL) |  | CCOC(=O)c1c(C)[nH]c(/C=C2\C(=O)Nc3ccc(C(=O)N[C@@H](Cc4ccccc4)C(=O)O)cc32)c1C
18 | 92.3% | 92 | 91 | 28.9% | 91 | 10.9 µM | < 1 µM | 90 | < 1 µM |  | COC(=O)[C@H](Cc1ccccc1)NC(=O)c1ccc2c(c1)/C(=C/c1[nH]c(C)c(C(=O)N[C@@H](Cc3ccccc3)C(=O)OC)c1C)C(=O)N2
19 | > 100% | 68 | 47 | 98.7% | 50 |  | 60 µM (≈ 37.8 µg/mL) | 50 | ≥ 120 µM |  | COC(=O)CC[C@H](NC(=O)c1c(C)[nH]c(/C=C2\C(=O)Nc3ccc(C(=O)N[C@@H](Cc4ccccc4)C(=O)O)cc32)c1C)C(=O)OC
20 | 79.4% | 79 | 79 | 19.9% | 79 | 17.7 µM | < 1 µM | 79 | < 1 µM |  | COC(=O)CC[C@H](NC(=O)c1ccc2c(c1)/C(=C/c1[nH]c(C)c(C(=O)N[C@@H](Cc3ccccc3)C(=O)OC)c1C)C(=O)N2)C(=O)OC
